Data set [1] can be described thus: Cytotoxicity against human TZM-bl cells by Cell Titer Blue cell viability assay. The format is cell-based. The method in brief:
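Viability of TZM-bl reporter cells was measured by Cell Titer Blue at the same compound concentration used in the HIV-1 infectivity assay (3 μM).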

Data set [2] relates to TZM-bl. Kind of data set: Inhibition of HIV protein Nef in TZM-bl cells assessed decrease in HIV infectivity at 3 uM after 48 hrs by TZM-bl HIV infectivity assay. The format is cell-based. As to conditions: Human immunodeficiency virus. The method in brief:
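TZM-bl reporter cells (HIV-1 LTR-driven luciferase) received compound at 3 μM and were then infected with wild-type HIV-1 NL4-3. Luciferase was read 48 h later. Signal from cells infected with Nef-defective HIV was subtracted, and values are mean percent of untreated-cell control ± SEM.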

Activity calls are given as the source filed them. The rule behind the calls is not given here.

In the case of `Oc1[nH]nc(-c2ccc(F)cc2)c1/N=N/c1cccnc1`, the Activity result in data set [1] is “Non-toxic”. On to `Oc1[nH]nc(-c2ccccc2)c1/N=N/c1ccccc1`, for which, in data set [1], the Activity entry was “Non-toxic”. For the same molecule, in data set [2], the “Nef inhibition activity call (active/inactive)” value was “inactive”. In the case of `NC(=S)n1nc(-c2ccc([N+](=O)[O-])cc2)c(/N=N/c2ccccc2F)c1O`, the Activity result in data set [1] was “Non-toxic”. The same measure, in the same setting: with `NC(=O)n1nc(-c2ccc(F)cc2)c(/N=N/c2cncc(Cl)c2)c1O` the entry was “Non-toxic”. Consider `COc1ccc(-c2nn(C(N)=S)c(O)c2/N=N/c2cccc(Cl)c2)cc1`, for which, in data set [1], the Activity entry is “Non-toxic”. Moreover, the “Nef inhibition activity call (active/inactive)” value in data set [2] is “inactive”.

Turning to `NC(=S)n1nc(-c2ccc([N+](=O)[O-])cc2)c(/N=N/c2cccnc2)c1O`, the Activity result in data set [1] was “Non-toxic”. The “Nef inhibition activity call (active/inactive)” value in data set [2] was “Active”. On to `NC(=S)n1nc(-c2ccc([N+](=O)[O-])cc2)c(/N=N/c2ccc(F)cc2)c1O`, for which the Activity entry in data set [1] is recorded as “Non-toxic”. As for `NC(=O)n1nc(-c2ccc([N+](=O)[O-])cc2)c(/N=N/c2ccc(Cl)cc2)c1O`, in data set [1], the Activity entry was “Non-toxic”. As for `NC(=S)n1nc(-c2ccc([N+](=O)[O-])cc2)c(/N=N/c2cccc(F)c2)c1O`, the Activity result in data set [1] is given as “Non-toxic”. On the same count and under the same terms, for `NC(=O)n1nc(-c2ccc([N+](=O)[O-])cc2)c(/N=N/c2cccnc2)c1O` the value was “Non-toxic”; for `NC(=S)n1nc(-c2ccc([N+](=O)[O-])cc2)c(/N=N/c2cccc(Cl)c2)c1O`, “Non-toxic”.

Consider `NC(=S)n1nc(-c2ccc([N+](=O)[O-])cc2)c(/N=N/c2ccccc2Cl)c1O`, for which the Activity result in data set [1] is “Non-toxic”. Also, in data set [2], the “Nef inhibition activity call (active/inactive)” value is “inactive”. As to `NC(=S)n1nc(-c2ccccc2)c(/N=N/c2cccc(Cl)c2)c1O`, the Activity result in data set [1] is given as “Non-toxic”. In addition, in data set [2], the “Nef inhibition activity call (active/inactive)” value is “inactive”. Consider `Oc1[nH]nc(-c2ccc(F)cc2)c1/N=N/c1cncc(Cl)c1`, for which, in data set [1], the Activity entry is reported as “Non-toxic”. Moreover, in data set [2], the “Nef inhibition activity call (active/inactive)” value was “inactive”. Consider `NC(=O)n1nc(-c2ccc([N+](=O)[O-])cc2)c(/N=N/c2cccc(Cl)c2)c1O`, for which, in data set [1], the Activity entry was “Non-toxic”. In addition, in data set [2], the “Nef inhibition activity call (active/inactive)” value is “inactive”. Take `NC(=S)n1nc(-c2ccc([N+](=O)[O-])cc2)c(/N=N/c2ccc(Cl)cc2)c1O`: in data set [1], the Activity result is “Non-toxic”. Further, the “Nef inhibition activity call (active/inactive)” value in data set [2] is “Active”. In the same order, the values of `NC(=S)n1nc(-c2ccc([N+](=O)[O-])cc2)c(/N=N/c2cncc(Cl)c2)c1O` are “Non-toxic” and “Active”. In the case of `NC(=O)n1nc(-c2ccc([N+](=O)[O-])cc2)c(/N=N/c2cncc(Cl)c2)c1O`, the Activity entry in data set [1] is “Non-toxic”.

On to `NC(=O)n1nc(-c2ccc(F)cc2)c(/N=N/c2cccc(Cl)c2)c1O`, for which the Activity entry in data set [1] is “Non-toxic”. In data set [2], the “Nef inhibition activity call (active/inactive)” value is “Active”. In the same order, the values of `COc1ccc(/N=N/c2c(-c3ccc([N+](=O)[O-])cc3)n[nH]c2O)cc1` are “Non-toxic” and “Active”. In the same order, the values of `NC(=S)n1nc(-c2ccc(C(F)(F)F)cc2)c(/N=N/c2cccc(Cl)c2)c1O` are “Non-toxic” and “Active”. For `NC(=O)n1nc(-c2ccc(F)cc2)c(/N=N/c2cccnc2)c1O`, the Activity entry in data set [1] was “Non-toxic”.

As for `COc1cccc(/N=N/c2c(-c3ccc([N+](=O)[O-])cc3)nn(C(N)=S)c2O)c1`, in data set [1], the Activity entry is given as “Non-toxic”. For the same molecule, in data set [2], the “Nef inhibition activity call (active/inactive)” value is “inactive”. On the same counts, the results for `COc1ccccc1/N=N/c1c(-c2ccc([N+](=O)[O-])cc2)nn(C(N)=S)c1O` are “Non-toxic” and “inactive”.

The record behind these values is ChEMBL document CHEMBL3232871, “Synthesis and structure-activity analysis of diphenylpyrazolodiazene inhibitors of the HIV-1 Nef virulence factor” (Bioorg Med Chem Lett, 2014).
